Measurements: ChEMBL document CHEMBL5038677, “Identification and In Silico Binding Study of a Highly Potent DENV NS2B-NS3 Covalent Inhibitor” (ACS Med Chem Lett, 2022)
Calls of active or inactive are those of the source. No cut-off for these calls is given here.

Legend:
[1] = molecular target: Genome polyprotein (dengue virus type 2) (UniProt P29990); assay: Inhibition of DENV NS2B-NS3 protease assessed as fluorescence emission using benzoyl-Nle-Lys-Arg-Arg-AMC as substrate at 150 nM preincubated with enzyme for 60 min followed by substrate addition and measured for 15 min by fluorimetric assay
Procedure, shortened: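 The substrate is cleaved to release fluorescent AMC, and fluorescence intensity is the read-out. Percent inhibition is taken from triplicate measurements at 150 nM compound.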

[2] = molecular target: T1, Genome polyprotein (dengue virus type 2, UniProt P29990); assay: Inhibition of DENV NS2B-NS3 protease assessed as fluorescence emission using benzoyl-Nle-Lys-Arg-Arg-AMC as substrate preincubated with enzyme for 60 min followed by substrate addition and measured for 15 min by fluorimetric assay
Procedure, shortened: (§1)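 Fluorometric protease assay reading the fluorescence of product released from benzoyl-Nle-Lys-Arg-Arg-AMC cleavage, with aprotinin as a positive control. Percent inhibition was taken from triplicate measurements at 150 nM inhibitor. IC50 values were determined by a similar method for selected compounds.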

[3] = molecular target: Genome polyprotein (dengue virus type 2) (UniProt P29990); assay: Inhibition of DENV NS2B-NS3 protease assessed as ratio of Kinact/Ki using benzoyl-Nle-Lys-Arg-Arg-AMC as substrate incubated for 60 min by measuring fluorescence intensity
Procedure, shortened: (§2)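 Time-dependent inactivation of DENV NS2B-NS3 protease was followed by fluorescence from cleavage of benzoyl-Nle-Lys-Arg-Arg-AMC at several inhibitor concentrations. kobs values were obtained at each concentration and plotted against inhibitor concentration to derive kinact, Ki and the second-order rate constant kinact/Ki.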

[4] = molecular target: T1, Genome polyprotein; assay: Inhibition of DENV2 NS2B-NS3 protease expressed in Escherichia coli assessed as fluorescence emission using Bz-nKRR-AMC as substrate by microplate reader assay; procedure, shortened: as §1
[5] = molecular target: T1, Genome polyprotein; assay: Binding affinity to DENV NS2B-NS3 protease assessed as inhibition constant using benzoyl-Nle-Lys-Arg-Arg-AMC as substrate incubated for 60 min by measuring fluorescence intensity; procedure, shortened: as §2
[6] = molecular target: Genome polyprotein (dengue virus type 2) (UniProt P29990); assay: Inhibition of DENV NS2B-NS3 protease assessed as inactivation constant using benzoyl-Nle-Lys-Arg-Arg-AMC as substrate incubated for 60 min by measuring fluorescence intensity; procedure, shortened: as §2
[7] = molecular target: Genome polyprotein (dengue virus type 2) (UniProt P29990); assay: Inhibition of DENV NS2B-NS3 protease assessed as fluorescence emission using benzoyl-Nle-Lys-Arg-Arg-AMC as substrate at 1.4 to 16.7 uM by fluorimetric assay; conditions: dose 1.4-16.7 µM, time min <=60, TDE = time-dependent effect
[8] = system: BHK-21; assay: Cytotoxicity against DENV infected hamster BHK-21 cells assessed as cell survival rate at 5 uM incubated for 5 days measured by CCK-8 assay; assay type: toxicity, cell-based, Mesocricetus auratus; conditions: bhk-21, 120 h, time 5 day
[9] = system: BHK-21; assay: Cytoprotective activity against DENV infected hamster BHK-21 cells assessed as cell survival rate at 5 uM incubated for 5 days measured by CCK-8 assay; assay type: functional, cell-based; conditions: Mesocricetus auratus, time 5.0 day
Procedure, shortened: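 BHK-21 cells are infected with DENV and treated with compound at 5 μM. Cell viability is read by CCK-8. Survival rate is compared against the virus-infection control.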

Structure (SMILES)	inhibition [1] [%]	further results
CCOc1ccc(S(=O)(=O)n2nc(OC(=O)c3ccc(OC)cc3)cc2N)cc1	43.6	–
CCOc1ccc(S(=O)(=O)n2nc(OC(=O)c3ccc(N)cc3)cc2N)cc1	71.9	–
Nc1cc(OC(=O)c2ccc(-c3ccccc3)cc2)nn1S(=O)(=O)c1ccc(C(F)(F)F)cc1	41.2	–
Nc1ccc(C(=O)Oc2cc(N)n(S(=O)(=O)c3ccccc3)n2)cc1	76.4	–
Nc1cc(OC(=O)c2ccc([N+](=O)[O-])cc2)nn1S(=O)(=O)c1ccc(Br)cc1	17.3	–
Nc1ccc(C(=O)Oc2cc(N)n(S(=O)(=O)c3ccc(Oc4ccccc4)cc3)n2)cc1	100	IC50 [2]: 9 nM
Nc1cc(OC(=O)c2ccc([N+](=O)[O-])cc2)nn1S(=O)(=O)c1ccc(Cl)cc1	13.2	–
Cc1ccc(C(=O)Oc2cc(N)n(S(=O)(=O)c3ccc(Oc4ccccc4)cc3)n2)cc1	81	–
CCOc1ccc(S(=O)(=O)n2nc(OC(=O)c3ccc([N+](=O)[O-])cc3)cc2N)cc1	32.6	–
Nc1cc(OC(=O)c2ccc([N+](=O)[O-])cc2)nn1S(=O)(=O)c1ccc(C(F)(F)F)cc1	22	–
CC(C)(C)c1ccc(S(=O)(=O)n2nc(OC(=O)c3ccc(N)cc3)cc2N)cc1	88.1	–
CC(C)(C)c1ccc(S(=O)(=O)n2nc(OC(=O)c3ccc(-c4ccccc4)cc3)cc2N)cc1	59.8	–
Cc1ccc(C(=O)Oc2cc(N)n(S(=O)(=O)c3ccc(C(F)(F)F)cc3)n2)cc1	19.3	–
Nc1ccc(C(=O)Oc2cc(N)n(S(=O)(=O)c3ccc(C(F)(F)F)cc3)n2)cc1	52.6	–
COc1ccc(S(=O)(=O)n2nc(OC(=O)c3ccc(-c4ccccc4)cc3)cc2N)cc1	59.7	Ratio [3]: 156; IC50 [4]: 500 nM; Ki [5]: 7250 nM; IC50 [2]: 500 nM; Kinact [6]: 1.13 10^-3/s; inhibition [7]: Tde
Nc1ccc(C(=O)Oc2cc(N)n(S(=O)(=O)c3ccc(Br)cc3)n2)cc1	100	IC50 [2]: 74 nM
CC(C)(C)c1ccc(S(=O)(=O)n2nc(OC(=O)c3ccc([N+](=O)[O-])cc3)cc2N)cc1	20.4	–
Nc1cc(OC(=O)c2ccc([N+](=O)[O-])cc2)nn1S(=O)(=O)c1ccc(Oc2ccccc2)cc1	64.3	–
COc1ccc(S(=O)(=O)n2nc(OC(=O)c3ccc(N)cc3)cc2N)cc1	68.5	–
COc1ccc(C(=O)Oc2cc(N)n(S(=O)(=O)c3ccc(C(F)(F)F)cc3)n2)cc1	16.1	–
CCOc1ccc(S(=O)(=O)n2nc(OC(=O)c3ccc(C)cc3)cc2N)cc1	42.1	–
CCOc1ccc(S(=O)(=O)n2nc(OC(=O)c3ccc(-c4ccccc4)cc3)cc2N)cc1	100	Ratio [3]: 1580; Activity [8]: Non-Toxic; Activity [9]: Active; Ki [5]: 665 nM; IC50 [2]: 6 nM; Kinact [6]: 1.05 10^-3/s; inhibition [7]: Tde
Nc1ccc(C(=O)Oc2cc(N)n(S(=O)(=O)c3ccc(F)cc3)n2)cc1	87.8	–
Nc1cc(OC(=O)c2ccc(-c3ccccc3)cc2)nn1S(=O)(=O)c1ccccc1	100	IC50 [2]: 12 nM
COc1ccc(C(=O)Oc2cc(N)n(S(=O)(=O)c3ccc(Oc4ccccc4)cc3)n2)cc1	76.7	–
Nc1ccc(C(=O)Oc2cc(N)n(S(=O)(=O)c3ccc(Cl)cc3)n2)cc1	85.6	–
Nc1cc(OC(=O)c2ccc(-c3ccccc3)cc2)nn1S(=O)(=O)c1ccc(Oc2ccccc2)cc1	95	–
Nc1cc(OC(=O)c2ccc([N+](=O)[O-])cc2)nn1S(=O)(=O)c1ccccc1	27.3	–
